Assay results published in article PMC3753066 (Nature methods, 2013).
Converted amounts (≈) assume the structure as drawn. Starred links: 1 amine or outer side, 2 acyl side, 3 side chain; linkers in the order of their positions; H or OH if unused. Non-standard residues stand in square brackets, D forms with d. Residues, ends and D or L forms follow the SMILES beside them. X1 = CCCCCCCC[C@@H](C(=O)[*:2])N(C)[*:1]; Gly(octyl) = CCCCCCCC[C@H](N)C(=O)O; NMeL = CN[C@@H](CC(C)C)C(=O)O

Experiments:
[1] = Water solubility of the peptides; assay type: physicochemical
[2] = biological target: MsbA (Escherichia coli, UniProt P60752); experiment: MsbA ATPase activity and stability in BPs or detergent; assay type: biochemical, E. coli; conditions: for ATPase activity of MsbA solubilized in the reagent: measured in triplicate at 37 °C, 20 mM Tris pH 7.5, 20 mM NaCl, 0.2–0.5 mg/mL
MsbA, sequence (P60752 whole entry): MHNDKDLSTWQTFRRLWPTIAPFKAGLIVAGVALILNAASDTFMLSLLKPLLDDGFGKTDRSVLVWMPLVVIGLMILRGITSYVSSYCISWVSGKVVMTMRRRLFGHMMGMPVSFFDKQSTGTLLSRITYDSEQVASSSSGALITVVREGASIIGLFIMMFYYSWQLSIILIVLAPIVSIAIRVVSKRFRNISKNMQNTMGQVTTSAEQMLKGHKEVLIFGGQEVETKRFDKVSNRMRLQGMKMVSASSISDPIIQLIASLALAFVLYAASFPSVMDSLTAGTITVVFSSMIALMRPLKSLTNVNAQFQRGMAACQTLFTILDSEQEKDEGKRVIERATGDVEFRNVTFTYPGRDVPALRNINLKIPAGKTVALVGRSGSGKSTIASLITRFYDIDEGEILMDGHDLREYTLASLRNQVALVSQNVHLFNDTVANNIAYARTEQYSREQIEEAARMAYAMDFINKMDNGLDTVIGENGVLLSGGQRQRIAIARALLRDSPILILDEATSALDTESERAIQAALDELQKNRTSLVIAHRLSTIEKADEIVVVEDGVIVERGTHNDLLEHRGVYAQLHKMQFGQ
Method in brief: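 E. coli MsbA purified in UDM, then mixed with peptide at 50:1–100:1 molar ratio (peptide:protein). Detergent was removed by dialysis (6 kDa cutoff, 4 °C, 1–2 days, TLC-monitored) and the supernatant kept after 300,000 × g, 2 h, 4 °C. Comparison preparations were in UDM, LMNG, Amphipol A8-35 (5:1 w/w) or MSP1D1/DMPC nanodiscs. Samples (0.2–0.5 mg/mL) were held at RT up to 40 days, with linked-enzyme ATPase read-out, means ± standard error.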

Row | loss of MsbA ATPase activity ([2]; within the first day of incubation at RT, accompanied by protein precipitation) | Structure (SMILES) | solubility [1] [µM] | change of MsbA ATPase activity on incubation ([2]; 40 days of incubation at RT) | ATPase activity of MsbA solubilized in the reagent [2]
1 |  | CCCCCCCC[C@H](NC(C)=O)C(=O)N[C@@H](CO)C(=O)N(C)[C@@H](CC(C)C)C(=O)N[C@@H](CO)C(=O)N(C)[C@@H](CC(C)C)C(=O)N[C@@H](CC(=O)O)C(=O)N[C@@H](CCCCCCCC)C(=O)N[C@@H](CC(=O)O)C(N)=O [BP-2] (Ac-[Gly(octyl)]S[NMeL]S[NMeL]D[Gly(octyl)]D-NH2) | ~3000 (≈ 3170 µg/mL) |  | 
2 |  | CCCCCCCC[C@H](NC(C)=O)C(=O)N[C@@H](CO)C(=O)N(C)[C@@H](CC(C)C)C(=O)N[C@@H](CO)C(=O)N(C)[C@@H](CC(C)C)C(=O)N[C@@H](CC(=O)O)C(=O)N(C)[C@@H](CCCCCCCC)C(=O)N[C@@H](CC(=O)O)C(N)=O [BP-3] (Ac-[Gly(octyl)]S[NMeL]S[NMeL]D[X1]D-NH2) | ~1000 (≈ 1070 µg/mL) |  | 
3 |  | CCCCCCCC[C@H](NC(C)=O)C(=O)N[C@@H](CO)C(=O)N[C@@H](CC(C)C)C(=O)N[C@@H](CO)C(=O)N(C)[C@@H](CC(C)C)C(=O)N[C@@H](CC(=O)O)C(=O)N[C@@H](CCCCCCCC)C(=O)N[C@@H](CC(=O)O)C(N)=O [BP-1] (Ac-[Gly(octyl)]SLS[NMeL]D[Gly(octyl)]D-NH2) | ~3000 (≈ 3130 µg/mL) | little change | ~ 4 μmol/min/mg
4 | ~ 80% | CCCCCCCCCCCO[C@@H]1O[C@H](CO)[C@@H](O[C@H]2O[C@H](CO)[C@@H](O)[C@H](O)[C@H]2O)[C@H](O)[C@H]1O [UDM, β-D-undecylmaltoside, reference compound] |  |  | 2.2 µmol/min/mg
